Assay results as given in ChEMBL document CHEMBL2062442, “Synthesis and biological evaluation of new N-acyl-homoserine-lactone analogues, based on triazole and tetrazole scaffolds, acting as LuxR-dependent quorum sensing modulators” (Bioorg Med Chem, 2012).
The source made the active and inactive calls. The rule behind the calls is not given here.

Tests used:
Format in all cases: functional
[1] = molecular target: T1, Transcriptional activator protein LuxR (Aliivibrio fischeri) (UniProt P12746); experiment: Agonist activity at Vibrio fischeri LuxR expressed in Escherichia coli NM522 coexpressing LuxCDABE assessed as activation of 3-oxoC6-HSL-induced quorum sensing activation at 200 uM measured after 4 to 5 hrs by reporter gene assay
T1 sequence (whole entry): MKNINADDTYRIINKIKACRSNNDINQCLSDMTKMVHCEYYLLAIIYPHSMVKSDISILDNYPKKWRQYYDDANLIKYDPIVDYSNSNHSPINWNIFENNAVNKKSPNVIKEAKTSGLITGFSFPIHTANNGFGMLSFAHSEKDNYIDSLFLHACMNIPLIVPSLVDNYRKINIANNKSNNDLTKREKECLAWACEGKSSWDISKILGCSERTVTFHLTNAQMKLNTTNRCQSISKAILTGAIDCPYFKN
How it was run: (§1)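 E. coli biosensor carrying pSB401, in which V. fischeri luxR and the luxI promoter drive P. luminescens luxCDABE. Cultures were grown to exponential phase in Luria broth with tetracycline (20) at 30 °C. Analogues were added alone at up to 200 in microtitre plates. Luminescence was read after 4–5 h, at the maximal ratio of induced to background light. EC50 is the concentration giving 50% bioluminescence intensity.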

[2] = molecular target: T2, Transcriptional activator protein LuxR (Aliivibrio fischeri, UniProt P12746); experiment: Antagonist activity at Vibrio fischeri LuxR expressed in Escherichia coli NM522 coexpressing LuxCDABE assessed as inhibition of 3-oxoC6-HSL-induced quorum sensing activation measured after 4 to 5 hrs by reporter gene assay
T2 sequence (P12746 whole entry): T1 sequence (whole entry)
How it was run: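 The inhibition read-out is the decrease in bioluminescence induced by 200 nM 3-oxo-C6-HSL in E. coli carrying pSB401 (V. fischeri luxR/luxI promoter fused to P. luminescens luxCDABE). Cells were grown to exponential phase in Luria broth with tetracycline at 30 °C. Light was quantified by luminometer in microtitre plates after 4–5 h, when the ratio of induced to background light peaked.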

[3] = molecular target: T2, Transcriptional activator protein LuxR; experiment: Agonist activity at Vibrio fischeri LuxR expressed in Escherichia coli NM522 coexpressing LuxCDABE assessed as activation of 3-oxoC6-HSL-induced quorum sensing activation measured after 4 to 5 hrs by reporter gene assay; how it was run: as §1
[4] = molecular target: T1, Transcriptional activator protein LuxR (Aliivibrio fischeri); experiment: Agonist activity at Vibrio fischeri LuxR expressed in Escherichia coli NM522 coexpressing LuxCDABE assessed as activation of 3-oxoC6-HSL-induced quorum sensing activation measured after 4 to 5 hrs by reporter gene assay relative to control; how it was run: as §1

Activity [1] | IC50 ([2]; read-out: IC50) [µM] | Compound | further results
inactive | 51 | CCCCCc1cn(C2CCOC2=O)nn1 (racemic) | –
– | 80 | CCCCCn1nnnc1C1CCOC1=O (racemic) | –
inactive | – | CCCCCn1cc(CC(=O)OCC)nn1 | –
inactive | 94 | CCCCCc1cn(CC(=O)OCC)nn1 | –
– | > 200 | CCCCCCn1nnnc1CC(=O)OCC | –
inactive | – | CCCCCc1cn(CC(N)=O)nn1 | IC50 [2]: Not Active
inactive | – | CCCCCn1cc(CC(=O)O)nn1 | –
– | – | CCCCCCc1nnnn1C1CCOC1=O (racemic) | EC50 [3]: 35 µM; Activity [4]: 102 RLU
inactive | – | CCCCCCCCCCCCn1cc(CC(=O)O)nn1 | –
– | > 200 | CCCCn1nnnc1C1CCOC1=O (racemic) | –
inactive | – | CCCCCCCCCCCCc1cn(CC(=O)OCC)nn1 | –
inactive | – | CCCCCCCCCCCCc1cn(CC(=O)O)nn1 | –
inactive | – | CCCCCc1cn(CC(=O)O)nn1 | IC50 [2]: Not Active
– | – | CCCCCc1nnnn1C1CCOC1=O (racemic) | EC50 [3]: 10 µM; Activity [4]: 59 RLU
inactive | – | CCCCCc1cn(CC(=O)NO)nn1 | IC50 [2]: Not Active
inactive | – | CCCCCCCCCCCCn1cc(CC(=O)OCC)nn1 | –
– | 74 | CCCCCCn1nnnc1C1CCOC1=O (racemic) | –
